Test results published in ChEMBL document CHEMBL3046951, “Volatile constituents from the leaves of Callicarpa japonica Thunb. and their antibacterial activities” (2004).

Tests used:
Type in all cases: functional
[1] = system: Vibrio parahaemolyticus; assay: Antimicrobial activity against Vibrio parahaemolyticus ATCC 33844 assessed as growth inhibition rate at 1.84 mg/l after 72 hr by spectrophotometry; conditions: ATCC 33844, 72 h, read-out: GI
[2] = system: Listeria monocytogenes; assay: Antimicrobial activity against Listeria monocytogenes ATCC 19111 assessed as growth inhibition rate at 1.84 mg/l after 72 hr by spectrophotometry; conditions: ATCC 19111, 72 h, read-out: GI
Method in brief: (§1)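 L. monocytogenes was grown at 30 °C in tryptic soy broth, subcultured for 18 h, and exposed to pure volatile compounds (>95% purity). Growth was followed by Bioscreen C optical density every 24 h for 72 h against a 10% Tween 80 control.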

[3] = system: Escherichia coli; assay: Antimicrobial activity against Escherichia coli O157:H7 ATCC 43894 assessed as growth inhibition rate at 1.84 mg/l after 72 hr by spectrophotometry; conditions: O157:H7 ATCC 43894, 72 h, read-out: GI
[4] = system: Staphylococcus aureus; assay: Antimicrobial activity against Staphylococcus aureus ATCC 25923 assessed as growth inhibition rate at 1.84 mg/l after 72 hr by spectrophotometry; conditions: ATCC 25923, 72 h, read-out: GI
[5] = system: Salmonella typhimurium; assay: Antimicrobial activity against Salmonella enterica subsp. enterica serovar Typhimurium ATCC 14028 assessed as growth inhibition rate at 1.84 mg/l after 72 hr by spectrophotometry; conditions: ATCC 14028, 72 h, read-out: GI
Method in brief: (§2)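 Salmonella Typhimurium ATCC 14028 grown in nutrient broth at 30 °C, precultured 24 h, then subcultured 1:100 for 18 h before testing. Single volatile compounds (>95% pure) were added. OD was read every 24 h over 72 h in a Bioscreen C, with 10% Tween 80 as the comparison control.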

[6] = system: Bacillus cereus; assay: Antimicrobial activity against Bacillus cereus ATCC 11778 assessed as growth inhibition rate at 1.84 mg/l after 72 hr by spectrophotometry; conditions: ATCC 11778, 72 h, read-out: GI
Method in brief: (§3)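 Pure volatile compounds (purity >95%; one at 90%) were tested against B. cereus ATCC 11778. The strain was grown at 30 °C in nutrient broth for 24 h, then subcultured for 18 h. Optical density was read in a Bioscreen C every 24 h for 72 h, with 10% Tween 80 as the control.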

[7] = system: Staphylococcus aureus; assay: Antimicrobial activity against Staphylococcus aureus ATCC 25923 assessed as growth inhibition rate at 13.04 mg/l after 72 hr by spectrophotometry; conditions: ATCC 25923, 72 h, read-out: GI
[8] = system: Listeria monocytogenes; assay: Antimicrobial activity against Listeria monocytogenes ATCC 19111 assessed as growth inhibition rate at 13.04 mg/l after 72 hr by spectrophotometry; conditions: ATCC 19111, 72 h, read-out: GI; method in brief: as §1
[9] = system: Escherichia coli; assay: Antimicrobial activity against Escherichia coli O157:H7 ATCC 43894 assessed as growth inhibition rate at 13.04 mg/l after 72 hr by spectrophotometry; conditions: O157:H7 ATCC 43894, 72 h, read-out: GI
[10] = system: Bacillus cereus; assay: Antimicrobial activity against Bacillus cereus ATCC 11778 assessed as growth inhibition rate at 13.04 mg/l after 72 hr by spectrophotometry; conditions: ATCC 11778, 72 h, read-out: GI; method in brief: as §3
[11] = system: Salmonella typhimurium; assay: Antimicrobial activity against Salmonella enterica subsp. enterica serovar Typhimurium ATCC 14028 assessed as growth inhibition rate at 13.04 mg/l after 72 hr by spectrophotometry; conditions: ATCC 14028, 72 h, read-out: GI; method in brief: as §2
[12] = system: Vibrio parahaemolyticus; assay: Antimicrobial activity against Vibrio parahaemolyticus ATCC 33844 assessed as growth inhibition rate at 13.04 mg/l after 72 hr by spectrophotometry; conditions: ATCC 33844, 72 h, read-out: GI
[13] = system: Escherichia coli; assay: Antimicrobial activity against Escherichia coli O157:H7 ATCC 43894 assessed as growth inhibition rate at 1.96 mg/l after 72 hr by spectrophotometry; conditions: O157:H7 ATCC 43894, 72 h, read-out: GI
[14] = system: Vibrio parahaemolyticus; assay: Antimicrobial activity against Vibrio parahaemolyticus ATCC 33844 assessed as growth inhibition rate at 1.96 mg/l after 72 hr by spectrophotometry; conditions: ATCC 33844, 72 h, read-out: GI
Method in brief: (§4)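 Authentic volatiles (>95% purity; 2,4-heptadienal 90%) tested against 18 h subcultures. Growth media: E. coli O157:H7 and S. aureus in tryptic soy broth at 37 °C; L. monocytogenes in tryptic soy broth at 30 °C; V. parahaemolyticus in tryptic soy broth + 3% NaCl at 37 °C; S. typhimurium in nutrient broth at 30 °C. Bioscreen C OD every 24 h for 72 h versus 10% Tween 80 control.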

[15] = system: Staphylococcus aureus; assay: Antimicrobial activity against Staphylococcus aureus ATCC 25923 assessed as growth inhibition rate at 1.96 mg/l after 72 hr by spectrophotometry; conditions: ATCC 25923, 72 h, read-out: GI; method in brief: as §4
[16] = system: Bacillus cereus; assay: Antimicrobial activity against Bacillus cereus ATCC 11778 assessed as growth inhibition rate at 1.96 mg/l after 72 hr by spectrophotometry; conditions: ATCC 11778, 72 h, read-out: GI
Method in brief: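 Pure volatile compounds (>95% purity; 2,4-heptadienal 90%) identified in the leaf extract were tested against B. cereus ATCC 11778 in nutrient broth at 30 °C. The inoculum was grown 24 h, then subcultured (0.1 mL into 9.9 mL) for 18 h. Optical density was read in a Bioscreen C every 24 h for 72 h against a 10% Tween 80 control.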

[17] = system: Listeria monocytogenes; assay: Antimicrobial activity against Listeria monocytogenes ATCC 19111 assessed as growth inhibition rate at 1.96 mg/l after 72 hr by spectrophotometry; conditions: ATCC 19111, 72 h, read-out: GI; method in brief: as §4
[18] = system: Salmonella typhimurium; assay: Antimicrobial activity against Salmonella enterica subsp. enterica serovar Typhimurium ATCC 14028 assessed as growth inhibition rate at 2.36 mg/l after 72 hr by spectrophotometry; conditions: ATCC 14028, 72 h, read-out: GI; method in brief: as §2
[19] = system: Listeria monocytogenes; assay: Antimicrobial activity against Listeria monocytogenes ATCC 19111 assessed as growth inhibition rate at 2.36 mg/l after 72 hr by spectrophotometry; conditions: ATCC 19111, 72 h, read-out: GI; method in brief: as §1
[20] = system: Vibrio parahaemolyticus; assay: Antimicrobial activity against Vibrio parahaemolyticus ATCC 33844 assessed as growth inhibition rate at 2.36 mg/l after 72 hr by spectrophotometry; conditions: ATCC 33844, 72 h, read-out: GI
[21] = system: Bacillus cereus; assay: Antimicrobial activity against Bacillus cereus ATCC 11778 assessed as growth inhibition rate at 2.36 mg/l after 72 hr by spectrophotometry; conditions: ATCC 11778, 72 h, read-out: GI; method in brief: as §3
[22] = system: Staphylococcus aureus; assay: Antimicrobial activity against Staphylococcus aureus ATCC 25923 assessed as growth inhibition rate at 2.36 mg/l after 72 hr by spectrophotometry; conditions: ATCC 25923, 72 h, read-out: GI
[23] = system: Escherichia coli; assay: Antimicrobial activity against Escherichia coli O157:H7 ATCC 43894 assessed as growth inhibition rate at 2.36 mg/l after 72 hr by spectrophotometry; conditions: O157:H7 ATCC 43894, 72 h, read-out: GI
[24] = system: Listeria monocytogenes; assay: Antimicrobial activity against Listeria monocytogenes ATCC 19111 assessed as growth inhibition rate at 4.44 mg/l after 72 hr by spectrophotometry; conditions: ATCC 19111, 72 h, read-out: GI; method in brief: as §1
[25] = system: Vibrio parahaemolyticus; assay: Antimicrobial activity against Vibrio parahaemolyticus ATCC 33844 assessed as growth inhibition rate at 4.44 mg/l after 72 hr by spectrophotometry; conditions: ATCC 33844, 72 h, read-out: GI
[26] = system: Bacillus cereus; assay: Antimicrobial activity against Bacillus cereus ATCC 11778 assessed as growth inhibition rate at 4.44 mg/l after 72 hr by spectrophotometry; conditions: ATCC 11778, 72 h, read-out: GI; method in brief: as §3
[27] = system: Escherichia coli; assay: Antimicrobial activity against Escherichia coli O157:H7 ATCC 43894 assessed as growth inhibition rate at 4.44 mg/l after 72 hr by spectrophotometry; conditions: O157:H7 ATCC 43894, 72 h, read-out: GI
[28] = system: Staphylococcus aureus; assay: Antimicrobial activity against Staphylococcus aureus ATCC 25923 assessed as growth inhibition rate at 4.44 mg/l after 72 hr by spectrophotometry; conditions: ATCC 25923, 72 h, read-out: GI
[29] = system: Salmonella typhimurium; assay: Antimicrobial activity against Salmonella enterica subsp. enterica serovar Typhimurium ATCC 14028 assessed as growth inhibition rate at 4.44 mg/l after 72 hr by spectrophotometry; conditions: ATCC 14028, 72 h, read-out: GI; method in brief: as §2

CC/C=C/C=O [PENTENAL]
inhibition of growth at 1.84 µg/mL [1]: 40.7% | inhibition of growth at 1.84 µg/mL [2]: 16.9% | inhibition of growth at 1.84 µg/mL [3]: 11% | inhibition of growth at 1.84 µg/mL [4]: 12.2% | inhibition of growth at 1.84 µg/mL [5]: 39.6% | inhibition of growth at 1.84 µg/mL [6]: 27.4%

C=C1CC[C@@H]2C[C@H]1C2(C)C [(+)-BETA-PINENE]
inhibition of growth at 13.04 µg/mL [7]: 17.6% | inhibition of growth at 13.04 µg/mL [8]: 2.8% | inhibition of growth at 13.04 µg/mL [9]: 3.4% | inhibition of growth at 13.04 µg/mL [10]: 0% | inhibition of growth at 13.04 µg/mL [11]: 14.9% | inhibition of growth at 13.04 µg/mL [12]: 45.1%

Cc1ccccc1 [TOLUENE]
inhibition of growth at 1.96 µg/mL [13]: 0% | inhibition of growth at 1.96 µg/mL [14]: 1.6% | inhibition of growth at 1.96 µg/mL [15]: 1.8% | inhibition of growth at 1.96 µg/mL [16]: 0% | inhibition of growth at 1.96 µg/mL [17]: 0%

CCCCC=O [PENTANAL]
inhibition of growth at 2.36 µg/mL [18]: 4.2% | inhibition of growth at 2.36 µg/mL [19]: 0% | inhibition of growth at 2.36 µg/mL [20]: 0% | inhibition of growth at 2.36 µg/mL [21]: 11.3% | inhibition of growth at 2.36 µg/mL [22]: 6.3% | inhibition of growth at 2.36 µg/mL [23]: 0%

CC1=CC[C@@H]2C[C@H]1C2(C)C [1R-(+)-ALPHA-PINENE]
inhibition of growth at 4.44 µg/mL [24]: 0% | inhibition of growth at 4.44 µg/mL [25]: 10.7% | inhibition of growth at 4.44 µg/mL [26]: 0% | inhibition of growth at 4.44 µg/mL [27]: 0% | inhibition of growth at 4.44 µg/mL [28]: 20.8% | inhibition of growth at 4.44 µg/mL [29]: 5.2%
